Reference: publication PMC9055986 (RSC Advances, 2020)

Experiments:
[1] = biological target: PARP-1 (Homo sapiens, UniProt P09874); experiment: In vitro PARP-1 inhibitory assay; type: biochemical; conditions: IC50 (nM), in vitro inhibitory activity against PARP-1; mean ± S.E.M., n = 3
[2] = system: MCF-7 cells; experiment: Cell cycle analysis; type: cell-based; conditions: for cell cycle arrest: MCF-7 cell line, in words; for DNA content% % G0–G1 / DNA content% % G2–M / DNA content% % Pre G1 / DNA content% % S: MCF-7 cells, 10 μg mL^−1, 24 h
[3] = system: MCF-7 cells; experiment: Annexin V-FITC apoptosis assay; type: cell-based; conditions: 2.5 μM, 24 h, Annexin V and PI double staining
Procedure, shortened: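 MCF-7 cells exposed to test compound (2.5 μM) for 24 h, then double-stained with Annexin V-FITC and propidium iodide. Stained cells were detected by flow cytometry, and the percentage of apoptotic cells was determined.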

Chain of PARP-1 (P09874 whole entry): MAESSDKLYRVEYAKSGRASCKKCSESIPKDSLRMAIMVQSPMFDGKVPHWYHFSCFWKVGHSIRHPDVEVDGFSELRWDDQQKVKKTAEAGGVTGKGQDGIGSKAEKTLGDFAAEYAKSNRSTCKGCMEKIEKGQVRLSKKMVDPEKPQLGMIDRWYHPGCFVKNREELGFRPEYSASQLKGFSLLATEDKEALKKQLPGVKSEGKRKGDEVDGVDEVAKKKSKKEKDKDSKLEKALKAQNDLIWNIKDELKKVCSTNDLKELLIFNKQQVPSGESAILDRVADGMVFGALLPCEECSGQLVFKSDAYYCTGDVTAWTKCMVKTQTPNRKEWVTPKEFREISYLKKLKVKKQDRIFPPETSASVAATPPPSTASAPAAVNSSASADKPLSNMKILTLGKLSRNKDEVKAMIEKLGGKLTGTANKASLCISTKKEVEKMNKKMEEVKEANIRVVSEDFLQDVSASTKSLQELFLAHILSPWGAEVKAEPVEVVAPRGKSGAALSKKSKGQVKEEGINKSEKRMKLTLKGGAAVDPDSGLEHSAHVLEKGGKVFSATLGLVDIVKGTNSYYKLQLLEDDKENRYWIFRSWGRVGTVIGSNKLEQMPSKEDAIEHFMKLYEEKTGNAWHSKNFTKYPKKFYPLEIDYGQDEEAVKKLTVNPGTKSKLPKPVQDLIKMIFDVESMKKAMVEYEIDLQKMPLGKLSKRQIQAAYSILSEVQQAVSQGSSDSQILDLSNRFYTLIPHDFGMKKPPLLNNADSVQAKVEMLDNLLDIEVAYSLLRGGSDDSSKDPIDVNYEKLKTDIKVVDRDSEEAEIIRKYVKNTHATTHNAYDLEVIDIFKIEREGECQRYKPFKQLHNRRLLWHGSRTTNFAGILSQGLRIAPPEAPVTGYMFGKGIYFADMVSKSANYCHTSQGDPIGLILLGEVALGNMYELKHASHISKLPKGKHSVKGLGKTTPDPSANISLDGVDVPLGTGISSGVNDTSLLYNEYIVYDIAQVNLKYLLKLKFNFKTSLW

Row | SMILES | IC50 [1] [nM] | cell cycle arrest [2] | DNA content% % G0–G1 [2] [%] | DNA content% % G2–M [2] [%] | DNA content% % Pre G1 [2] [%] | DNA content% % S [2] [%] | Apoptosis Total [3] [%]
1 | COC(=O)c1ccc(NC(=O)Cn2c(=S)n(-c3ccccc3)c(=O)c3ccccc32)cc1 [Compound 6a, Methyl 4-(2-(4-oxo-3-phenyl-2-thioxo-3,4-dihydroquinazolin-1(2H)-yl)acetamido)benzoate] | 56 ± 2.95 | – | – | – | – | – | –
2 | CC(=O)c1ccc(NC(=O)Cn2c(=S)n(-c3ccccc3)c(=O)c3ccccc32)cc1 [Compound 6b, N-(4-Acetylphenyl)-2-(4-oxo-3-phenyl-2-thioxo-3,4-dihydroquinazolin-1(2H)-yl)acetamide] | 64.7 ± 3.38 | – | – | – | – | – | –
3 | COc1ccc(-c2cc(-c3ccc(NC(=O)CSc4nc5ccccc5c(=O)n4-c4ccccc4)cc3)nc(N)c2C#N)cc1 [Compound 8a, N-(4-(6-Amino-5-cyano-4-(4-methoxyphenyl)pyridin-2-yl)phenyl)-2-((4-oxo-3-phenyl-3,4-dihydroquinazolin-2-yl)thio)acetamide] | 32.5 ± 2.64 | – | – | – | – | – | –
4 | COC(=O)c1ccc(NC(=O)CNNc2nc3ccccc3c(=O)n2-c2ccccc2)cc1 [Compound 12a, Methyl 4-(2-(2-(4-oxo-3-phenyl-3,4-dihydroquinazolin-2-yl)hydrazinyl)acetamido)benzoate] | 39.1 ± 3.89 | cell growth arrest at the G2/M phase | 38.51 | 38.06 | 26.55 | 23.43 | –
5 | NS(=O)(=O)c1ccc(NC(=O)CNNc2nc3ccccc3c(=O)n2-c2ccccc2)cc1 [Compound 12c, 2-(2-(4-Oxo-3-phenyl-3,4-dihydroquinazolin-2-yl)hydrazinyl)-N-(4-sulfamoylphenyl)-acetamide] | 27.9 ± 3.45 | cell growth arrest at the G2/M phase | 43.28 | 23.49 | 19.31 | 33.23 | –
6 | O=c1c2ccccc2nc(NN=Cc2ccc(O)cc2)n1-c1ccccc1 [Compound 13b, 2-(2-(4-Hydroxybenzylidene)hydrazinyl)-3-phenylquinazolin-4(3H)-one] | 44.2 ± 3.12 | – | – | – | – | – | –
7 | COc1ccccc1C=NNc1nc2ccccc2c(=O)n1-c1ccccc1 [Compound 13c, 2-(2-(2-Methoxybenzylidene)hydrazinyl)-3-phenylquinazolin-4(3H)-one] | 45.6 ± 2.86 | – | – | – | – | – | –
8 | CN[C@@H]1C[C@H]2O[C@@](C)([C@@H]1OC)n1c3ccccc3c3c4c(c5c6ccccc6n2c5c31)C(=O)NC4 [Stauroporine, reference compound] | – | – | 37.19 | 36.59 | – | 26.22 | 31.74
